Reference: ChEMBL document CHEMBL1765063, “Synthesis and anti-melanogenic activity of hydroxyphenyl benzyl ether analogues” (Bioorg Med Chem, 2011)
pEC50, pIC50: −log10 of the molar value.

What was measured:
B16 [1] = assay: Inhibition of alpha-MSH-induced melanin synthesis in mouse B16 cells grown in a 5% CO2-95% air atmosphere at 10 uM after 3 days; type: functional; conditions: B16, 72 h
Method in brief: (§1)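 Mouse B16 melanoma cells seeded at 2.5×10^3 per well in DMEM with 10% FBS and grown 1 day at 37 °C. α-MSH was added together with compound at various concentrations, then cells were incubated 3 days at 37 °C. Absorbance at 405 nm was read against a synthetic melanin standard curve (melanin dissolved in 0.85 N KOH). IC50 is the mean of triplicate determinations.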

[2] = system: Radical scavenging activity; assay: Antioxidant activity assessed as DPPH free radical scavenging activity at 100 uM after 30 mins; type: functional
Method in brief: (§2)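 Compounds in ethanol mixed 1:1 by volume with 200 µM DPPH stock (stock concentration). Shaken 30 min at room temperature, absorbance read at 517 nm. Percent scavenging taken against DPPH without compound, blank-corrected. Screening done at 100 µM final. […] Triplicate runs, vitamin C as positive control.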

[3] = molecular target: T1, Tyrosinase (Mus musculus) (UniProt P11344); assay: Inhibition of tyrosinase activity in alpha-MSH-stimulated mouse B16 cells at 100 uM using L-tyrosine as substrate; type: cell-based
T1 sequence (whole entry): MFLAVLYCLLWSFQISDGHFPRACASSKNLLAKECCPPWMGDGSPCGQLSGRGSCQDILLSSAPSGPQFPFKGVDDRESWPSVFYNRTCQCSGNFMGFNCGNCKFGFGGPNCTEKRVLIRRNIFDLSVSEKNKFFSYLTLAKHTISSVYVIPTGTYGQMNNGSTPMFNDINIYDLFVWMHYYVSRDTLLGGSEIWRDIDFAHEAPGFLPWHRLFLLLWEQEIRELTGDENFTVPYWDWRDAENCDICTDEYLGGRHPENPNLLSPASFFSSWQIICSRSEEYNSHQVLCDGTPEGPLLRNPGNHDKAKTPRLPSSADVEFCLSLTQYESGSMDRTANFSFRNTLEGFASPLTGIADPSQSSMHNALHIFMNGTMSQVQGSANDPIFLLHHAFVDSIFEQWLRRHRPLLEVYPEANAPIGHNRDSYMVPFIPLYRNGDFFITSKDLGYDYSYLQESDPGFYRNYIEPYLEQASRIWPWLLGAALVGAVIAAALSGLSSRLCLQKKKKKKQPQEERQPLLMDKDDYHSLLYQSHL
Method in brief: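 Enzyme source: B16 cells stimulated 48 h with 10 nM α-MSH, sonicated on ice and centrifuged. Supernatant dialysed against 50 mM sodium phosphate, pH 6.8. Compound preincubated with the cell-free enzyme, then 5 mM L-tyrosine added as substrate. Initial rate of dopachrome formation followed at 475 nm. One unit converts 1 nmol L-tyrosine per min.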

B16 [4] = assay: Inhibition of alpha-MSH-induced melanin synthesis in mouse B16 cells grown in a 5% CO2-95% air atmosphere after 3 days; type: functional, cell-based; conditions: B16, 72 h; method in brief: as §1
[5] = system: Radical scavenging activity; assay: Antioxidant activity assessed as DPPH free radical scavenging activity after 30 mins; type: functional; method in brief: as §2
Tyrosinase = molecular target: T2, Tyrosinase (Mus musculus, UniProt P11344); assay: Inhibition of tyrosinase activity in alpha-MSH-stimulated mouse B16 cells using L-tyrosine as substrate; type: cell-based
T2 sequence (P11344 whole entry): T1 sequence (whole entry)
Method in brief: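 Enzyme source: B16 cells stimulated 48 h with 10 nM α-MSH, sonicated on ice and centrifuged. Supernatant dialysed against 50 mM sodium phosphate, pH 6.8. Compound preincubated with the cell-free enzyme, then 5 mM L-tyrosine added as substrate. One unit converts 1 nmol L-tyrosine per min.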

Row | Compound | inhibition [3] | pIC50 (B16 [4]) | pEC50 [5] | pIC50 (Tyrosinase) | inhibition at 10 µM (B16 [1]) | inhibition [2]
1 | Oc1cc(OCc2cccc(Cl)c2)cc(OCc2cccc(Cl)c2)c1 | 1.5% | – | – | – | 21% | 22.1%
2 | COc1cc(COc2cc(O)cc(O)c2)cc(OC)c1 | 27.5% | – | 3.89 | – | 19% | 46.8%
3 | COc1cc(COc2cc(O)cc(OC(C)=O)c2)cc(OC)c1 | – | – | – | – | – | 1.7%
4 | Oc1cc(OCc2ccccc2Cl)cc(OCc2ccccc2Cl)c1 | 3.5% | – | – | – | 33% | 15.6%
5 | CC(=O)Oc1cc(O)cc(OCc2ccc(Cl)c(Cl)c2)c1 | – | – | – | – | – | 8%
6 | O=C1O[C@H]([C@@H](O)CO)C(O)=C1O [ASCORBIC ACID] | – | – | 4.58 | – | – | 93.9%
7 | Oc1cc(OCc2ccc(F)cc2)cc(OCc2ccc(F)cc2)c1 | 5.5% | – | – | – | 12% | 21.2%
8 | Oc1cc(O)cc(OCc2ccccc2Cl)c1 | 45.5% | – | 3.78 | – | 11% | 42.8%
9 | Oc1cc(OCc2ccc(Cl)c(Cl)c2)cc(OCc2ccc(Cl)c(Cl)c2)c1 | 0% | – | – | – | 4% | 17%
10 | Oc1cc(O)cc(OCc2ccc(Cl)c(Cl)c2)c1 | 66% | – | – | 4.18 | 15% | 37.3%
11 | COc1cc(COc2cc(O)cc(OCc3cc(OC)cc(OC)c3)c2)cc(OC)c1 | 0% | – | – | – | 6% | 27.4%

Second part, led by results:

Row | inhibition [3] | pIC50 (B16 [4]) | pEC50 [5] | pIC50 (Tyrosinase) | Compound | inhibition at 10 µM (B16 [1]) | inhibition [2]
12 | – | 4.00 | – | – | OC[C@H]1O[C@@H](Oc2ccc(O)cc2)[C@H](O)[C@@H](O)[C@@H]1O [ARBUTIN] | – | –
13 | 9.5% | 5.73 | – | – | Oc1ccc(OCc2ccc(Cl)c(Cl)c2)cc1 | 87% | 33.2%
14 | 0% | – | 3.95 | – | Oc1ccc(OCc2ccccc2Cl)cc1 | 55% | 46.5%
15 | 1.5% | – | 3.99 | – | Oc1ccc(OCc2ccc(F)cc2)cc1 | 42% | 48.2%
16 | 0% | 5.71 | 4.12 | – | COc1cc(COc2ccc(O)cc2)cc(OC)c1 | > 100% | 54.1%
17 | 1% | 5.74 | 4.11 | – | Oc1ccc(OCc2cccc(Cl)c2)cc1 | 78% | 54.7%
18 | 55.5% | – | 3.85 | 4.05 | Oc1cc(O)cc(OCc2ccc(F)cc2)c1 | 14% | 46.6%
19 | 70.5% | – | 3.92 | 4.26 | Oc1cc(O)cc(OCc2cccc(Cl)c2)c1 | 18% | 49%
